Screening data as filed in PubChem BioAssay.
INS-1E GSIS act – primary screen for activators of insulin secretion dependent on glucose, INS-1E cells, GLuc reporter luminescence; INS-1E GLuc reporter insulin secretion, 2-3 h; activation, % at 16.6 µM; 370,000 compounds, 0.61% hits;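 active means lowest replicate activation of at least 40%, so every replicate reaches that level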;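 further: 0% = median of neutral control wells and 100% = median of IBMX positive control wells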
XiGFP reactiv – X-chromosome reactivation activator. activation, % at 7.58 µM. XiGFP mouse fibroblasts, % GFP-positive cells imaging, 3 d; cells co-treated with 5-aza-dC sensitizer; scaled so ellipticine positive control = 100%. 360,000 compounds, 0.055% hits;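 active means mean normalized replicate activation at least 10% and every replicate at or above 10%; inconclusive means only one of the two criteria met; inactive means mean below 10% and not all replicates reach 10%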;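 further: 0% = median of on-plate neutral control wells and 100% = ellipticine 6 µM median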
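material = 68-5-11 XiGFP fibroblast line | medium = DMEM plus 5-aza-dC sensitizer | schedule = 3 days compound exposure | benchmarks = positive control ellipticine, 6 µM final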
AF4-AF9 inh – inhibitors of human MLL-AF4/AF9 interaction; P42568; AlphaScreen, biotin-AF4 peptide binding to FLAG-AF9; inhibition, % at 10 µM; 350,000 compounds, 0.47% hits; AID 651704;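 active means every replicate reaching a set inhibition limit, whatever the replicate mean, cut at about 25% in these data; inconclusive means mean inhibition reaches that limit but some replicates miss it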;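 further: 0% = plate neutral control median and 100% = total signal loss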
Target sequence (P42568 whole entry, looked up): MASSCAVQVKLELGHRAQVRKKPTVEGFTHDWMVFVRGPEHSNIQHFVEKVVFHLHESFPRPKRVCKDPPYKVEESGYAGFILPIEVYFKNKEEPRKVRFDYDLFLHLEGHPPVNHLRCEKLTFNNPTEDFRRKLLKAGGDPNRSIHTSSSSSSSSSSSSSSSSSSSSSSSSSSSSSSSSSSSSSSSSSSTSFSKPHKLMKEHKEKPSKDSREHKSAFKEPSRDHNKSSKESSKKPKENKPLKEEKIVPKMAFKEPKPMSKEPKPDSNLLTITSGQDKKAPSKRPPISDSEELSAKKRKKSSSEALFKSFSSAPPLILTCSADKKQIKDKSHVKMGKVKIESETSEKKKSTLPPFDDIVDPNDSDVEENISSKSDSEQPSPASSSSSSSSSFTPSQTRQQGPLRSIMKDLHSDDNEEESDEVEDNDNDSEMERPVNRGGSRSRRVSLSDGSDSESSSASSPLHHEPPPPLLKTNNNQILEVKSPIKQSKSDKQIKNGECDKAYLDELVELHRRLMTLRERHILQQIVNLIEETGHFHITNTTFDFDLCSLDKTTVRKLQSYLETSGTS
PAX8 inh HTS – inhibitors of PAX8 transcriptional activity in RMG-I cells. RMG-I TPO-luciferase reporter, SteadyGlo, 24 h. inhibition, % at 12.6 µM. 360,000 compounds, 1.2% hits. AID 652154;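 active means mean replicate inhibition at least 60% with every replicate also reaching 60%; inconclusive means only one of the two criteria is met; inactive means mean below 60% and not all replicates reaching 60%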;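 further: luciferase light reporting Pax8 driven TPO promoter activity; plate controls were median of neutral control wells for no effect and mitoxantrone controls for full effect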
PGC1a acetyl inh – lowers PGC1a acetylation signal in U2OS cells; AlphaScreen anti-acetyl-lysine; with virally co-expressed GCN5 acetyltransferase; inhibition, % at 15.6 µM; 350,000 compounds, 0.17% hits;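 active means every replicate shows inhibition of at least 40%; inconclusive means mean inhibition at least 40% but some replicate below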;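 further: 0% = neutral control wells and 100% = positive control wells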
EWS-Fli block – blocks EWS/Fli oncoprotein-driven transcription; inhibition, % at 12.6 µM; 350,000 compounds, 0.67% hits; A673 NR0B1-luciferase reporter, viability-normalised;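 active means mean inhibition of at least 50% after viability correction, with every replicate also passing that limit; inconclusive means mean reaches 50% but only one of two replicates passes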;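 further: firefly luciferase signal divided by Alamar Blue viability fluorescence both relative to DMSO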
An asterisk follows results filed as active; u = inconclusive; x = no result given; ! = a repeat was not active. Sampled rows, rich in hits. Any-hit rate of the full collection: about 2.1%.

SMILES	INS-1E GSIS act	XiGFP reactiv	AF4-AF9 inh	PAX8 inh HTS	PGC1a acetyl inh	EWS-Fli block
CCOC(=O)Nc1ccc2c(c1)N(C(=O)CCN(CC)CC)c1ccccc1S2=O (centres undefined)	75	0	-1	109*	-13	6
COC(=O)Cc1[nH]nc2c1C(c1ccc(O)c(OC)c1)C(C#N)=C(N)O2 (centres undefined)	-5	3	30*	-24	3	1
CO[C@H]1CN(C)C(=O)c2cc(NS(=O)(=O)CC(F)(F)F)ccc2OC[C@@H](C)N(Cc2nccs2)C[C@H]1C	-10	1	0	x	-5	13
CSc1ccccc1C(=O)Nc1nc2ccccc2[nH]1	-3	0	-1	-95	5	-84
CNC[C@H]1Oc2ccc(N)cc2C(=O)N([C@H](C)CO)C[C@@H]1C	x	x	-6	-9	3	-9
COCCn1c(-c2ccc(Br)cc2)csc1=Nc1cccnc1	-1	0	13	10	x	21
CCOc1ccc(C(=O)NCC(=O)OCCCC(=O)c2ccc(F)cc2)cc1OCC	45*	0	0	4	x	-3
COc1ccc(CN(C)C[C@@H]2Oc3ccc(NC(=O)C4CC4)cc3CC(=O)N([C@H](C)CO)C[C@@H]2C)cc1	10	-1	-1	3	6	8
O=C(C[C@@H]1CC[C@@H]2[C@H](COC[C@@H](O)CN2C(=O)Nc2ccc(C(F)(F)F)cc2)O1)NC1Cc2ccccc2C1	-14	0	-4	88*	5	31
O=C(CCCC(=O)OCC(Cl)=C(Cl)Cl)Nc1ccc(F)cc1	-18	0	-1	103*	3	4
Cc1ccc(-c2ccc3c(c2)O[C@H](CN(C)Cc2ccncc2)[C@@H](C)CN([C@@H](C)CO)S3(=O)=O)cc1	-26	0	-1	x	-13	72*
CO[C@@H]1CN(C)C(=O)c2cc(NC(=O)C3CCC3)ccc2OC[C@@H](C)N(CC2CCCCC2)C[C@H]1C	-10	0	4	-3	-19	-10
C[C@H](CO)N1C[C@H](C)[C@@H](CN(C)Cc2ccccc2)Oc2ccc(NC(=O)Nc3ccc(C(F)(F)F)cc3)cc2CC1=O	-1	0	6	96*	x	23
CO[C@H]1CN(C)C(=O)c2cc(NC(=O)Nc3cccc(F)c3)ccc2OC[C@H](C)N(C(=O)C2CC2)C[C@@H]1C	-29	0	x	7	7	13
CN(C)CCN(C(=O)/C=C/c1cccs1)c1nc2c(F)cc(F)cc2s1	-7	0	x	97*	x	x
O=C(NC(Nc1ncc(S(=O)(=O)c2ccc([N+](=O)[O-])cc2)s1)(C(F)(F)F)C(F)(F)F)c1ccc(Cl)cc1	x	x	x	76*	-13	x
C[C@@H]1CN([C@@H](C)CO)C(=O)Cc2cc(NS(=O)(=O)c3cccs3)ccc2O[C@H]1CN(C)S(C)(=O)=O	21	0	-2	-1	13	9
COc1cc(/C=N/NC(=O)C(C)n2nnc3ccccc32)ccc1O (centres undefined)	53*	x	x	x	0	x
CN(C)C(=O)C[C@@H]1C[C@@H]2c3cc(NC(=O)c4ccc5c(c4)OCO5)ccc3O[C@@H]2[C@@H](CO)O1	0	0	1	x	4	-6
CC/C(=C\c1ccc(N(C)C)cc1)c1ccncc1	1	0	28*	-28	x	2
Cc1noc(C)c1COc1cccc(C(=O)NCCc2c[nH]c3ccccc23)c1	-18	0	2	13	4	55*
COc1ccc(CN2C[C@H](O)COC[C@H]3O[C@H](CC(=O)NCc4ccncn4)CC[C@@H]32)cc1	25	0	-2	7	3	7
O=C(CC1CC1)N1[C@H](CO)[C@@H]2c3ccccc3N(S(=O)(=O)c3ccccc3)C[C@@H]21	-6	0	1	-14	-4	8
CN1C(=O)c2cc(NC(=O)c3ccc(Cl)cc3)ccc2OC[C@H]2O[C@@H](CC(=O)O)CC[C@H]21	11	0	-3	-1	3	-9
CCOc1ccccc1C=C1CCc2ccccc2C1=O	x	0	9	-20	-1	-41
SMILES	INS-1E GSIS act	XiGFP reactiv	AF4-AF9 inh	PAX8 inh HTS	PGC1a acetyl inh	EWS-Fli block
O=C(Cc1ccc(NC(=O)C2CCCN(C(=O)C3CCCCC3)C2)cc1)Nc1ccc(C(=O)N2CCOCC2)cc1 (centres undefined)	2	0	-5	-2	-7	10
CN(C)CCN(C(=O)c1ccc2ccccc2c1)c1nc2cc3c(cc2s1)OCCO3	32	0	50*	-64	x	x
O=C(C[C@@H]1C[C@H]2c3cc(NC(=O)NC4CCCC4)ccc3O[C@H]2[C@H](CO)O1)NCc1ccc(Oc2ccccc2)cc1	-8	0	-1	66*	-3	60*
COc1ccc(/C=C2\CN(Cc3ccccc3)C/C(=C\c3ccc(OC)cc3OC)C2=O)c(OC)c1	x	x	x	93*	28	x
C[C@H]1CN([C@@H](C)CO)C(=O)c2cccc(NC(=O)C3CCCCC3)c2O[C@H]1CN(C)CC1CCCCC1	7	-1	-3	7	2	-1
CC(C)CNC(=O)c1cccc2c1-c1ccccc1C2=O	31	0	42*	1	x	-2
COc1ccc2c3c(n(C)c2c1)[C@H](CO)N(C(=O)C1CCCC1)CC31CCN(Cc2cccc(F)c2)CC1	-27	1	26*	27	x	39
COC(=O)c1ccc(C(=O)OC)c(NC(=O)CSc2nc(-c3ccco3)cc(C(F)(F)F)n2)c1	x	x	x	x	-6	x
Cc1ccc2c(c1)[C@H]1[C@H](CO2)[C@H](c2ccccc2)[C@]2(C)C(=O)Nc3cc(F)c(F)cc3C(=O)N12	-30	0	4	6	x	59*
O=C(CNC(=O)c1ccco1)N=Nc1c(O)n(CCc2ccccc2)c2ccccc12	42	0	-15	26	-6	56*
CC(C)NC(=O)N1[C@H](CO)[C@@H]2c3ccccc3N(C(=O)C3CC3)C[C@@H]21	2	0	1	-5	-1	-4
C[C@H]1CN([C@@H](C)CO)C(=O)Cc2cc(NC(=O)Nc3ccc4c(c3)OCO4)ccc2O[C@H]1CN(C)S(=O)(=O)c1ccc(F)cc1	-2	-1	3	x	0	53*
Cc1cc(NC(c2ccc(Cl)cc2)c2ccc3cccnc3c2O)no1 (centres undefined)	x	x	x	x	7	x
CN(C)CCCn1c(SCC(=O)N2c3ccccc3Sc3ccccc32)nc2ccccc2c1=O	-11	1	u	5	-11	54*
Cc1cccc(NCc2ccc(O)c3ncccc23)c1	-3	0	3	79*	28	15
COCCNC(=O)CCCn1c(=O)c2ccccc2n(Cc2ccccc2C#N)c1=O	54*	0	1	3	-4	-47
O=C1c2ccc3c4c(ccc(c24)C(=O)N1c1cccc(O)c1)CC3	1	0	0	-1	x	-3
C[C@@H]1CN([C@@H](C)CO)C(=O)c2cc(-c3ccccc3)cnc2O[C@H]1CN(C)Cc1ccc(C(=O)O)cc1	19	-1	-1	x	-3	0
